Assay results: publication PMC6231235 (Science translational medicine, 2017)

System: human FXa
Experiment: In vitro neutralization of anti-FXa activity by protamine
Type: biochemical
Conditions: sample at 25 x IC50, protamine 0 to 90 μg/ml
How it was run: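 Human plasma is combined with a fixed test-compound stock set per construct and protamine chloride in PBS (0 to 90 μg/ml solutions), then held 5 min at room temperature. The mixture then goes into the chromogenic anti-FXa assay: human FXa for 4 min at room temperature, S-2765 substrate, and A405 read continuously for 5 min.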

## CO[C@H]1O[C@H](COS(=O)(=O)O)[C@@H](O[C@@H]2O[C@@H](C(=O)O)[C@@H](O[C@H]3O[C@H](COS(=O)(=O)O)[C@@H](O[C@@H]4O[C@H](C(=O)O)[C@@H](O[C@H]5O[C@H](COS(=O)(=O)O)[C@@H](O)[C@H](O)[C@H]5NS(=O)(=O)O)[C@H](O)[C@H]4O)[C@H](OS(=O)(=O)O)[C@H]3NS(=O)(=O)O)[C@H](O)[C@H]2OS(=O)(=O)O)[C@H](O)[C@H]1NS(=O)(=O)O [Fondaparinux]
  neutralization of anti-FXa activity by protamine in vitro: completely insensitive
